What was measured:
WDR5 [1] = biological target: T1, WDR5 (Homo sapiens, UniProt P61964); assay: 10-mer-Thr-FAM peptide TR-FRET competition assay; type: binding; details: relative to C3
MA93 FLT3-ITD cells = assay: Proliferation assay; type: cell-based; details: Homo sapiens, 72 h
Method in brief: (§1)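 CellTiter-Glo at 2,000 cells/well. MA93 Ras and MA93 FLT3/ITD were maintained in IMDM/20% FBS. Parental MA93 received IMDM/20% FBS plus 10 ng/mL human SCF, TPO, FLT3L, IL3 and IL6. Dosing used ≥5 two-fold dilutions from 50 μM top, 0.1% DMSO final, in triplicate wells with ≥2 biological replicates. Plates ran 72 h at 37°C, followed by 30 min reagent incubation at RT in the dark. GI50 came from DMSO-normalized luminescence.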

SET-2 cells = assay: Proliferation assay; type: cell-based; details: Homo sapiens, SET-2, 72 h
Method in brief: (§2)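 CellTiter-Glo, 5,000 cells/well. Cells received 0.1% DMSO or at least five two-fold dilutions of test compound (top 50 μM, final DMSO 0.1%), in triplicate wells and ≥2 biological replicates, for 72 h at 37°C. Reagent was added after equilibration to RT, with 30 min dark incubation before luminescence. Signals were normalized to DMSO wells and GI50 obtained by curve fitting. Curve error bars are SEM.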

THP-1 cells = assay: Proliferation assay; type: cell-based; details: Homo sapiens, THP-1, 72 h
Method in brief: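 THP-1 cells were grown in RPMI-1640 with 0.05 mM 2-mercaptoethanol and 10% FBS. Cells were plated 5,000/well with ≥5 two-fold dilutions of test compound (top 50 μM, 0.1% DMSO final), in triplicate wells with ≥2 biological replicates.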

RN2 cells = assay: Proliferation assay; type: cell-based, murine; details: Mus musculus, 72 h
Method in brief: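 Murine RN2 cells were seeded at 2,500/well and exposed to ≥5 two-fold dilutions (top 50 μM, 0.1% DMSO final) in triplicate wells, with ≥2 biological replicates, for 72 h. MTS reagent was added for 1.25 h at 37°C and absorbance read at 490 nm. Values were normalized to DMSO wells and GI50 fitted. Error bars are SEM.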

NOMO-1 cells = assay: Proliferation assay; type: cell-based; details: Homo sapiens, NOMO-1, 72 h
Method in brief: as §2

MA93 cells = assay: Proliferation assay; type: cell-based; details: Homo sapiens, 72 h
Method in brief: as §1

HL60 cells = assay: Proliferation assay; type: cell-based; details: Homo sapiens, HL-60, 72 h
Method in brief: as §2

MV4:11 cells = assay: Proliferation assay; type: cell-based, human; details: Homo sapiens, MV4-11, 72 h, MV4:11, 3 days, mean with SEM
Method in brief: as §2

HEL cells = assay: Proliferation assay; type: cell-based; details: Homo sapiens, 72 h
Method in brief: as §2

K562 cells = assay: Proliferation assay; type: cell-based; details: Homo sapiens, K562, 72 h
Method in brief: as §2

MA93 Ras cells = assay: Proliferation assay; type: cell-based; details: Homo sapiens, MA9.3RAS, 72 h
Method in brief: as §1

Molm13 cells = assay: Proliferation assay; type: cell-based; details: Homo sapiens, MOLM-13, 72 h
Method in brief: as §2

[2] = tested on: ribosome protein gene expression in MV4:11 cells; assay: RT-qPCR quantification of RPG mRNA expression; type: cell-based, human; details: MV4:11, three days, 50 µM OICR-9429 (adjusted to relative GI50)
Method in brief: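 Cells were lysed in Trizol and total RNA isolated on columns with DNase digestion. 1 μg RNA was reverse transcribed with MuLV reverse transcriptase in 20 μl, then diluted three-fold in nuclease-free water before qPCR.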

[3] = tested on: p53 and p21 protein levels in MV4:11 cells; assay: p53/p21 induction western blot; type: cell-based, human; details: MV4:11, 30 µM OICR-9429
Method in brief: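 Treatment lasted 24 h with test compound or its negative control, at 2 μM in MV4:11 and 3 μM in Molm13. Comparators were 2 μM Nutlin-3 or 0.1% DMSO. Four million cells were PBS-washed and lysed 10 min on ice in Kischkel buffer. p53 and p21 were detected by western blot, with histone H3 as loading control.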

[4] = tested on: p53 turnover in MV4:11 cells; assay: Cycloheximide; type: cell-based, human; details: MV4:11, 2 μM, 24 h before CHX
Method in brief: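 Before the cycloheximide chase, MV4:11 cells were pretreated 24 h with 2 μM test compound, 2 μM Nutlin-3 as comparator, or DMSO only. p53 was then followed by immunoblot.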

WDR5 [5] = biological target: T1, WDR5; assay: ChIP-Seq of WDR5; type: cell-based; details: MV4:11, 2 μM, 4 h
Method in brief: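 MV4:11 cells at 10^6/ml were treated 4 h with 2 μM test compound, negative control or 0.1% DMSO. Cells were concentrated to 4 × 10^6/ml in PBS, fixed in 1% formaldehyde for 10 min at RT and quenched with 125 mM glycine. They were lysed in 1% SDS FA buffer. Sheared chromatin was diluted to 0.1% SDS and immunoprecipitated overnight at 4°C with anti-WDR5 (D9E1I or 429A) or IgG on BSA-blocked protein-A agarose. Peaks were compared by normalized average read counts.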

[6] = tested on: gene expression in MV4:11 cells; assay: RNA-Seq; type: cell-based, human; details: MV4:11, 2 μM, 3 days
MONO-Mac-6 cells = assay: Proliferation assay; type: cell-based; details: Homo sapiens, MONO-MAC-6, 72 h
Method in brief: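 MONO-MAC-6 cells were maintained in RPMI with 10% FBS, non-essential amino acids and OPI supplement. CellTiter-Glo used 5,000 cells/well and ≥5 two-fold dilutions from 50 μM (0.1% DMSO final), in triplicate wells with ≥2 biological replicates, over 72 h at 37°C.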

GDM-1 cells = assay: Proliferation assay; type: cell-based; details: Homo sapiens, GDM-1, 72 h
Method in brief: as §2

WDR5 [7] = biological target: T1, WDR5; assay: ChIP-PCR of WDR5 binding; type: cell-based; details: MV4:11, 36 μM, 4 h
Method in brief: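 MV4:11 cells were treated 4 h with 36 μM test compound, its negative control or DMSO. They were cross-linked in 0.75–1% formaldehyde for 10 min at RT and quenched with 125 mM glycine. Cells were lysed in SDS/Triton formaldehyde lysis buffer. Chromatin from 6 million cells was used per IP, with anti-WDR5 (D9E1I) or IgG, followed by low-salt, high-salt, LiCl and TE washes. Signal is % input, biological triplicate, SEM.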

WDR5 [8] = biological target: T1, WDR5; assay: Subcellular fractionation, WDR5 western blot; type: cell-based; details: MV4:11, 36 μM, 4 h
[9] = tested on: gene body transcription in MV4:11 cells; assay: PRO-Seq; type: cell-based, human; details: MV4:11, 36 μM, 15, 30 or 60 min
Method in brief: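 30 million MV4:11 cells were harvested 15, 30 or 60 min after test compound; 0.1% DMSO for 60 min was the reference. Cells were swollen on ice, lysed with 0.1% Triton/10% glycerol and Dounce-homogenized. Nuclei were stored at −80°C in 40% glycerol freezing buffer (2 × 10^7 nuclei/100 μl) and used for nuclear run-on. Beads were washed in high/medium/low salt; RNA was TRIzol-extracted.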

SMILES	GI50 (THP-1 cells)	GI50 (HL60 cells)	GI50 (MV4:11 cells)	GI50 (K562 cells)	GI50 (Molm13 cells)	GI50 (MA93 FLT3-ITD cells)	GI50 (SET-2 cells)	GI50 (RN2 cells)	GI50 (NOMO-1 cells)	GI50 (MA93 cells)	GI50 (HEL cells)	GI50 (MA93 Ras cells)	also measured
CN1CCN(c2ccc(-c3cccc(CN4CCOCC4)c3)cc2NC(=O)c2c[nH]c(=O)cc2C(F)(F)F)CC1 [OICR-9429, reference compound]			31 µM										transcription of RPGs [2]: selectively inhibited the transcription of WDR5-bound RPGs; p53 and p21 protein induction [3]: induced both p53 and p21
COc1ccc(C2=N[C@@H](c3ccc(Cl)cc3)[C@@H](c3ccc(Cl)cc3)N2C(=O)N2CCNC(=O)C2)c(OC(C)C)c1 [nutlin-3, reference compound]													p53 turnover in CHX chase [4]: increased the stability of p53

Continued, in another order:

GI50 (THP-1 cells)	GI50 (HL60 cells)	GI50 (MV4:11 cells)	GI50 (K562 cells)	GI50 (Molm13 cells)	SMILES	GI50 (MA93 FLT3-ITD cells)	GI50 (SET-2 cells)	GI50 (RN2 cells)	GI50 (NOMO-1 cells)	GI50 (MA93 cells)	GI50 (HEL cells)	GI50 (MA93 Ras cells)	also measured
> 50 µM	> 50 µM	> 50 µM	> 50 µM	> 50 µM	COc1cc(CNC(=O)c2cccc(CNC3=NCCN3)c2F)cc(OC)c1 [Compound C3nc, 3-(((4,5-dihydro-1H-imidazol-2-yl)amino)methyl)-N-(3,5-dimethoxybenzyl)-2-fluorobenzamide]	> 50 µM	> 50 µM	> 50 µM	> 50 µM	> 50 µM	> 50 µM	> 50 µM	binding to WDR5 of negative control (WDR5 [1]): reduced affinity
> 50 µM	> 50 µM	42 ± 9.02 µM	31.7 ± 2.45 µM	> 50 µM	Cc1nc(F)ccc1-c1cc(C(=O)NCc2ccc(Cl)c(Cl)c2)ccc1Cn1ccn(C)c1=N [Compound C6nc, N-(3,4-dichlorobenzyl)-3-(6-fluoro-2-methylpyridin-3-yl)-4-((2-imino-3-methyl-2,3-dihydro-1H-imidazol-1-yl)methyl)benzamide]	26.2 ± 4.75 µM	> 50 µM	> 50 µM	> 50 µM	30.3 ± 5.94 µM	> 50 µM	> 50 µM	WDR5 binding events on chromatin (WDR5 [5]): little impact on WDR5 binding; effect on gene expression levels [6]: no significant effect on gene expression levels; GI50 (MONO-Mac-6 cells): > 50 µM; GI50 (GDM-1 cells): > 50 µM
> 50 µM	> 50 µM		> 50 µM		COc1cc(CNC(=O)c2ccc(F)c(CNC3=NCCN3)c2)cc(OC)c1 [Compound C3, 3-(((4,5-dihydro-1H-imidazol-2-yl)amino)methyl)-N-(3,5-dimethoxybenzyl)-4-fluorobenzamide]	21.2 ± 2.11 µM	> 50 µM	8.65 ± 0.989 µM	> 50 µM	22.1 ± 3.6 µM	> 50 µM	> 50 µM	reduction in WDR5 binding at five loci (WDR5 [7]): > 10 fold; chromatin-bound WDR5 (P3 fraction) (WDR5 [8]): reduced the total amount of chromatin-bound WDR5; increase in transcription [9]: no instances in which C3 promoted an increase in transcription

Reference: paper PMC6448596 (Cell reports, 2019)
